NF-kB neuron act: activators of NF-kB expression in neurons, primary screen, cell-based, HTS; human neuronal cells, NF-kB reporter expression; stronger effect = higher value; fold change at 12.5 µM; 1.6% of 190,000 active; in the data active = fold change above about 3.3
FLuc stim CS: FLuc activators, initial screening, artefact control for FLuc-dependent activation tests, biochemical, ATPlite luminescence; activation factor at 10 µM; AID 1027, 2008; ATPlite luciferase biochemical, 10 min; 0 = ATP-free wells, 1 = DMSO control; 200,000 tested, under 10 active; Luciferin 4-monooxygenase (Photinus pyralis), P08659;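 active = luciferase activation factor, scaled between plate controls, of at least 2 with compound at 10 µM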
Target sequence (P08659 whole entry, looked up): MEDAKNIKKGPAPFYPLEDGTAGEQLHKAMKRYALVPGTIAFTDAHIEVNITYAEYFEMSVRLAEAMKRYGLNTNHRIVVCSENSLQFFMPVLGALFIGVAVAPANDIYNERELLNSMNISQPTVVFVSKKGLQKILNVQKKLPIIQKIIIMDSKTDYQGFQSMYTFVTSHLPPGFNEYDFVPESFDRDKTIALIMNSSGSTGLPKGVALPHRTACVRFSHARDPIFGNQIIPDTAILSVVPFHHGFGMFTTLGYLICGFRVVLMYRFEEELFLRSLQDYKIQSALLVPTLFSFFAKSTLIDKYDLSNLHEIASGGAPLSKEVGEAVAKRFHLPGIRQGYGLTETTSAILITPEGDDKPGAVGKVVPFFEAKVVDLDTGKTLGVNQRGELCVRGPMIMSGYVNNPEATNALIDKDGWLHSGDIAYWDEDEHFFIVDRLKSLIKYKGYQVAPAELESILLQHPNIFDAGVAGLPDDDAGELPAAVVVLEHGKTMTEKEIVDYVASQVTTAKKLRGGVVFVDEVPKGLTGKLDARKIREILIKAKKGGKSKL
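Assay system: Luciferase/luciferin reagent mix; Medium: PBS as buffer for the ATP substrate; Dosing: test compounds dosed from 2 mM stocks in 100% DMSO; Times: 10 min, room temperature; Signal: luminescence from luciferase reaction; Read-out: luciferase activation; Controls: No-ATP low control, compound-free enzyme-plus-ATP high control.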
FLuc inhib CS: firefly luciferase enzyme inhibitors, primary screen, artefact control for luciferase-based inhibitor screens, biochemical, luminescence, ATPLite; Luciferin 4-monooxygenase (Photinus pyralis), P08659; 10 min; inhibition, % at 10 µM; 1.5% of 200,000 active; AID 1006, 2008;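 active = inhibition above about 50% when tested at 10 µM, limit read from the data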
sdo1 growth: growth rescue of sdo1-depleted yeast, primary screen, S. cerevisiae, bone marrow failure model; S. cerevisiae sdo1-depleted JHY4D growth rescue, OD600 30 h; stronger effect = higher value; pdr5 snq2 efflux-pump mutant strain; z-score at 10 µM; 0.21% of 140,000 active;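 active = z-score above 3 at both the 24 hr and the 30 hr optical density reads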;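 note: z-score against mean and SD of all compound wells on the same plate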
STAT1 activator: STAT1 signaling activators, primary screen, cell-based, HTS, luciferase reporter; NIH 3T3 STAT1-luciferase reporter, IFN-gamma, luminescence; 100% = IFN-gamma alone, no compound; activation (% of control), % at 5.5 µM; 2.6% of 200,000 active;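 active = activation above the screen-wide mean activation plus 3 SD, cut at about 130% in these data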;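 note: raw ratio to IFN-gamma control signal so 100% means no change and 0% no light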
APP 5'UTR act: activators of APP 5'UTR luciferase reporter, primary screen, SH-SY5Y cells; SH-SY5Y APP 5'UTR luciferase reporter, luminescence; zero percent = DMSO vehicle wells; activation, % at 2 µM; 1% of 190,000 active;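 active = activation above a set limit, based on mean plus 3 SD of controls, cut at about 140% in these data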
* = called active by the depositor. Sampled rows, rich in hits. Any-hit rate of the full collection: about 4.3%.

For Nc1c(-c2ccsc2)cnc2ncnn12 the results were NF-kB neuron act 1.6, FLuc stim CS 1, FLuc inhib CS -1, STAT1 activator 104 and APP 5'UTR act -7.
For Cc1ccc(NC(=O)c2c(C)nc(Nc3nc4ccccc4o3)nc2C)cc1 the results were NF-kB neuron act 0.9, FLuc stim CS 1, FLuc inhib CS -1, sdo1 growth 0.54, STAT1 activator 93 and APP 5'UTR act -10.
`Cc1ccccc1NC(=O)C(NC1CCCCC1)C(C)C` (stereo unspecified) gave NF-kB neuron act 0.92, FLuc stim CS 1.1, FLuc inhib CS -7, STAT1 activator 98 and APP 5'UTR act 25.
`O=C1CCCCC1Sc1nnc(-c2ccc3c(c2)OCO3)o1` (stereo unspecified) gave NF-kB neuron act 1.1, FLuc stim CS 0.1, FLuc inhib CS 89*, STAT1 activator 18 and APP 5'UTR act 178*.
CCCCNC(=O)COc1ccccc1C(=O)c1cc(C#N)c(=O)n(CCOC)c1 was read as NF-kB neuron act 1.1, FLuc stim CS 1, FLuc inhib CS -3, sdo1 growth 0.39, STAT1 activator 94 and APP 5'UTR act -9.
Screening O=C(N/N=C/c1c[nH]c2ccccc12)c1cc(-c2ccc3ccccc3c2)n[nH]1 returned NF-kB neuron act 0.61, FLuc stim CS 0.8, FLuc inhib CS 19, sdo1 growth -0.67, STAT1 activator 140* and APP 5'UTR act -88.
Screening O=C(NC(=S)Nc1ccc2c(c1)OCO2)c1ccc(Cl)cc1 returned NF-kB neuron act 2.5, FLuc stim CS 1, FLuc inhib CS 3, sdo1 growth 0.65, STAT1 activator 130* and APP 5'UTR act 165*.
For Cc1ccc(-n2c(C)csc2=N)cc1 the results were NF-kB neuron act 3.5*, FLuc stim CS 0.4, FLuc inhib CS 59*, sdo1 growth 0.77, STAT1 activator 125 and APP 5'UTR act 113.
COC(=O)c1sc(-c2ccccc2)cc1NC(=O)c1ccccc1 was read as NF-kB neuron act 1.1, FLuc stim CS 1, FLuc inhib CS -3, sdo1 growth -1.1, STAT1 activator 103 and APP 5'UTR act -3.
Nc1ccc2nc(-c3cccnc3)[nH]c2c1 was read as NF-kB neuron act 1.1, FLuc stim CS 0.9, FLuc inhib CS 12, sdo1 growth 0.55 and STAT1 activator 108.
`CCc1ccc(-c2cc(C(=O)NCc3ccccn3)c3ccccc3n2)cc1` gave NF-kB neuron act 0.85, FLuc stim CS 0.4, FLuc inhib CS 61*, sdo1 growth -1.4, STAT1 activator 108 and APP 5'UTR act 39.
`CCCCSc1nnc(CCCCCNC(=O)OC(C)(C)C)o1` gave NF-kB neuron act 0.95, FLuc stim CS 1, FLuc inhib CS -1, sdo1 growth -1.1, STAT1 activator 93 and APP 5'UTR act 17.
For COc1ccc(NC(=O)Cc2ccccc2)cn1 the results were NF-kB neuron act 1.1, FLuc stim CS 1, FLuc inhib CS -4, STAT1 activator 100 and APP 5'UTR act 9.
`Oc1ccccc1-c1cc(-c2ccc3c(c2)OCCO3)n[nH]1` gave NF-kB neuron act 8.9*, FLuc stim CS 0.3, FLuc inhib CS 66*, sdo1 growth -2.1, STAT1 activator 111 and APP 5'UTR act 211*.
For CCOC(=O)C1(Cc2cccc(Cl)c2)CCCN(C(=O)c2cccc(C)n2)C1 (stereo unspecified) the results were NF-kB neuron act 1.1, FLuc stim CS 1, FLuc inhib CS -2, STAT1 activator 95 and APP 5'UTR act 13.
`COc1ccc2c(c1OC)C(=O)N(c1cccc(C)c1)C2=O` gave NF-kB neuron act 1.5, FLuc stim CS 0.8, FLuc inhib CS 19, sdo1 growth -0.93, STAT1 activator 136* and APP 5'UTR act 10.
For Cc1ccc(OCC(=O)N2CCCCC2)c(Br)c1 the results were NF-kB neuron act 1.9, FLuc stim CS 1, FLuc inhib CS 0, sdo1 growth 0.36, STAT1 activator 119 and APP 5'UTR act 7.

High-throughput results deposited in PubChem by several laboratories.
